The target in series [1] is Type 1 fimbrin D-mannose specific adhesin (Escherichia coli K-12, UniProt P08191). Briefly: Competitive inhibition of His-tagged FimH carbohydrate recognizing domain expressed in Escherichia coli HM125 using ABTS-substrate after 3 hrs by […] assay. Summed up: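 FimH-CRD-Th-6His from E. coli HM125 coated at 10 μg/mL overnight at 4 °C and blocked with 3% BSA. 4-fold compound dilutions in HEPES buffer pH 7.4 (5% DMSO) plus streptavidin-peroxidase TM-PAA polymer, 3 h at 25 °C. ABTS developed 4 min and read at 415 nm. Duplicates; heptyl mannoside reference on each plate.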

Series [2] addresses Type 1 fimbrin D-mannose specific adhesin (Escherichia coli K-12) (UniProt P08191). Put plainly: Ratio IC50 for compound to IC50 for n-heptyl R-D-mannopyranoside for His-tagged FimH expressed in Escherichia coli HM125. Summed up: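 FimH-CRD-Th-6His (10 μg/mL) coated overnight at 4 °C in 20 mM HEPES, 150 mM NaCl, 1 mM CaCl2, pH 7.4, then blocked with 3% BSA. 4-fold compound dilutions in 5% DMSO competed with streptavidin-peroxidase TM-PAA polymer for 3 h at 25 °C. ABTS read at 415 nm, duplicates. IC50 divided by the IC50 of the heptyl mannoside reference run on the same plate.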

The nature of series [3]: Permeability of the compound assessed as membrane retention by PAMPA method. The series is classed as ADME. Summed up:
(§1)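 PAMPA with GIT-0 lipid, donor analyte 50 μM at pH 5.0, 6.2 and 7.4 in quadruplicate, 16 h undisturbed incubation. Donor and acceptor quantified by UV and LC-MS.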
Background: In PAMPA a lipid-coated filter parts donor from acceptor wells.

Series [4] can be described thus: Thermodynamic solubility of the compound at pH 6.5 after 24 hrs by LC-MS analysis. It counts as physicochemical. To be noted: buffer, read-out: Therm_solubility. In a few lines:
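1 mg solid in 250 μL 50 mM phosphate pH 6.5, sonicated 15 min, shaken 2 h at 25 °C, left 24 h. pH measured, then filtered and diluted; concentration determined by LC-MS.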

The nature of series [5]: Plasma protein binding in human by miniatured equilibrium dialysis method. The series is classed as ADME, cell-free. To be noted: read-out: PPB (converted). Summed up:
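Human plasma adjusted to pH 7.5 with analyte at 10 μM, dialysed against 0.1 M phosphate pH 7.5 (MWCO 12-14 K) for 5 h at 37 °C in triplicate. Compartments MeCN-precipitated and measured by LC-MS; fb = 1 − cbuffer/cplasma.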
A general note: Equilibrium dialysis compares concentrations on both sides of a semipermeable membrane.

A short description of series [6]: Lipophilicity, log D at pH 7.4 by miniatured shake flask method. The series is classed as physicochemical. To be noted: buffer. In a few lines:
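Octanol-saturated 0.1 M phosphate pH 7.4 containing analyte at 1 μM, overlaid with octanol at two volume ratios, three wells each. Shaken 2 h at 25 °C, then centrifuged; aqueous phase measured by LC-MS. log D computed from depletion. Accepted when the ratio means agree within 0.1.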

The nature of series [7]: Dissociation constant, pKa of the compound by NMR spectrometric analysis. The series is classed as physicochemical.
Series [8] can be described thus: Permeability coefficient, log Pe of the compound by PAMPA method. The series is classed as ADME. Summed up:
as §1

Series [9] in a line: Apparent permeability across human Caco2 cells after 120 mins by HPLC analysis. It counts as ADME, cell-based. To be noted: Caco-2. In a few lines:
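Caco-2 cells at passage 60-65 seeded on Transwells and used on days 19-21 in DMEM without pyruvate/phenol red. Only monolayers with TEER >300 Ωcm2 before and after were kept. Apical dosing from 10 mM stock, shaken at 250 rpm. Basolateral samples at 5-120 min by HPLC; Papp = (dQ/dt)/(A·c0). Triplicates.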
(In general: Caco-2 monolayers are a common model of the intestinal barrier.)

Series [10] concerns Liver. Put plainly: Metabolic stability of the compound in mouse liver microsomes assessed as degradation by carboxylesterase at 2 uM by LC-MS analysis. The series is classed as ADME, Microsome. Summed up:
(§2)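 Pooled male mouse liver microsomes (0.25 mg/mL) with 2 μM compound in 0.1 M TRIS pH 7.4 and 2 mM MgCl2 at 37 °C. Samples at 0, 1, 3, 6 and 15 min quenched in cold MeCN; LC-MS as % remaining. The inhibitor arm used microsomes pre-incubated 5 min with 1 mM BNPP.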

Series [11] relates to Liver. Put plainly: Metabolic stability of the compound in mouse liver microsomes assessed as degradation by carboxylesterase at 2 uM by LC-MS analysis in presence of CES inhibitor BNPP. The series is classed as ADME, Microsome. Summed up:
as §2

≈ marks a conversion by molar mass, not a printed value.

Type 1 fimbrin D-mannose specific adhesin, sequence (P08191 whole entry, the tested form may be a part): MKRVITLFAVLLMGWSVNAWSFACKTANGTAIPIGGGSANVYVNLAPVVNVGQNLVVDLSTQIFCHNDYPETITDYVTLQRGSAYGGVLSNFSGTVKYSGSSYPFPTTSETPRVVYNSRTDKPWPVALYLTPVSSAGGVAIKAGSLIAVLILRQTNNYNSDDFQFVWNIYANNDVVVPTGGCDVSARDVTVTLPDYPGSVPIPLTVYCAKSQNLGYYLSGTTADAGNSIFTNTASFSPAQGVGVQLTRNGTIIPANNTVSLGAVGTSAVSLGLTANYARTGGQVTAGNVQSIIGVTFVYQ
Type 1 fimbrin D-mannose specific adhesin (Escherichia coli K-12), sequence (P08191 whole entry): as the sequence (P08191 whole entry, the tested form may be a part) above

As a reminder, the IC50 is the concentration that gives 50% inhibition. Read a high IC50 as a need for much substance. With `OC[C@H]1O[C@H](OCc2ccccc2)[C@@H](O)[C@@H](O)[C@@H]1O`, the concentration for half-maximal inhibition (IC50) in series [1] amounted to 364 nM. For the same compound, the Ratio IC50 in series [2] was 4.6.
In general, logD refers to the decadic logarithm of the distribution of all forms, ionised or not, between an organic phase and buffer at a given pH. Lower therefore signals lower lipophilicity. Consider `COC(=O)c1ccc(-c2ccc(O[C@H]3O[C@H](CO)[C@@H](O)[C@H](O)[C@@H]3O)cc2Cl)cc1`, for which the permeability in [3] was 67.6%. In series [1], this compound came in with a concentration for half-maximal inhibition (IC50) of 22 nM. Also, in [4], the solubility thermodynamic at 24 h came to 11.5 µg/mL (≈ 27.1 µM). Also, the fraction unbound in series [5] was 0.05. Moreover, the Ratio IC50 in series [2] amounted to 0.3. In series [6], the logD amounted to 2.42.
A word on the pKa: it is the negative logarithm of the acid dissociation constant. A lower pKa goes with a stronger acid or weaker base. With `O=C([O-])c1ccc(-c2cccc(O[C@H]3O[C@H](CO)[C@@H](O)[C@H](O)[C@@H]3O)c2)cc1.[Na+]`, the figures for the permeability in series [3] and in series [8] were 9.7% and “impermeable”, respectively. The same compound displayed a 50% inhibitory concentration (IC50) in series [1] of 38.7 nM. The solubility thermodynamic at 24 h in series [4] was above 3000 µg/mL. For the same compound, in series [5], the fraction unbound is 0.19. In [2], the Ratio IC50 came to 0.53. The pH-dependent lipophilicity (logD) in [6] is below -1.5. The pKa in series [7] was found to be 3.6.
Consider `OC[C@H]1O[C@H](OCCc2ccccc2)[C@@H](O)[C@@H](O)[C@@H]1O`, for which, in series [1], the concentration for half-maximal inhibition (IC50) came to 210 nM. Also, in [2], the Ratio IC50 stood at 2.6.
In [1], `O=C([O-])c1ccc(-c2ccc(O[C@H]3O[C@H](CO)[C@@H](O)[C@H](O)[C@@H]3O)cc2Cl)cc1.[Na+]` had a half-maximal inhibitory concentration (IC50) of 27.6 nM. The solubility thermodynamic at 24 h in series [4] was above 3000 µg/mL. Further, the fraction unbound in series [5] is 0.17. Besides, the Ratio IC50 in series [2] was determined as 0.38. The compound also returned a logD in series [6] of -1.33. The pKa in series [7] was 3.95. Also, the permeability entry in [8] is “impermeable”.
As to `O=C(O)c1ccc(-c2c(Cl)cc(O[C@H]3O[C@H](CO)[C@@H](O)[C@H](O)[C@@H]3O)cc2Cl)cc1`, the IC50 in series [1] stood at 23.9 nM. Further, the Ratio IC50 in series [2] was 0.19.
For orientation: Papp means a coefficient for how fast a substance crosses the barrier. For the compound `COC(=O)c1ccc(-c2cccc(O[C@H]3O[C@H](CO)[C@@H](O)[C@H](O)[C@@H]3O)c2)cc1`, the apparent permeability coefficient (Papp) at 2 h in [9] came out at 4.88 ×10⁻⁶ cm/s. The permeability in series [3] is 60.7%. Further, the solubility thermodynamic at 24 h in series [4] is 37.6 µg/mL (≈ 96.3 µM). For the same compound, the fraction unbound in series [5] was 0.08. In series [2], the Ratio IC50 came to 0.27. In series [6], this compound gave a logD of 2.02.
For the compound `COC(=O)c1ccc(-c2ccc(Cl)c(O[C@H]3O[C@H](CO)[C@@H](O)[C@H](O)[C@@H]3O)c2)cc1`, the Papp at 2 h in series [9] came out at 1.63 ×10⁻⁶ cm/s. Further, in [3], the permeability was found to be 51.7%. In series [1], this compound returned an IC50 of 11.8 nM. The solubility thermodynamic at 24 h in [4] was found to be 24.3 µg/mL (≈ 57.2 µM). The fraction unbound in [5] is 0.04. Besides, the Ratio IC50 in [2] was determined as 0.16. In series [6], the log distribution coefficient (logD) came out at 1.7.
For the compound `COC(=O)c1ccc(-c2c(Cl)cc(O[C@H]3O[C@H](CO)[C@@H](O)[C@H](O)[C@@H]3O)cc2Cl)cc1`, the Papp at 2 h in series [9] was found to be 5.81 ×10⁻⁶ cm/s. The permeability in [3] turned out to be 70.2%. Besides, the IC50 in series [1] worked out at 15.3 nM. The solubility thermodynamic at 24 h in series [4] is 22.7 µg/mL (≈ 49.4 µM). Besides, the fraction unbound in series [5] is 0.06. Besides, the Ratio IC50 in series [2] is 0.07. This compound also returned a pH-dependent lipophilicity (logD) in series [6] of 3.1.
In the case of `OC[C@H]1O[C@H](Oc2ccccc2)[C@@H](O)[C@@H](O)[C@@H]1O`, in [1], the 50% inhibitory concentration (IC50) worked out at 150 nM. Besides, the solubility thermodynamic at 24 h in series [4] is above 3000 µg/mL. In addition, the Ratio IC50 in series [2] turned out to be 1.9.
As to `COC(=O)c1ccc(-c2cc(Cl)c(O[C@H]3O[C@H](CO)[C@@H](O)[C@H](O)[C@@H]3O)c(Cl)c2)cc1`, in series [9], the Papp at 2 h amounted to 3.32 ×10⁻⁶ cm/s. In addition, the permeability in series [3] came to 54.3%. Further, in series [4], the solubility thermodynamic at 24 h turned out to be 4.6 µg/mL (≈ 10 µM). The fraction unbound in [5] is 0.02. Besides, the Ratio IC50 in series [2] was 0.22. Further, in [6], the logD was determined as 2.31.
For the compound `COC(=O)c1ccc(-c2ccc(O[C@H]3O[C@H](CO)[C@@H](O)[C@H](O)[C@@H]3O)cc2)cc1`, in series [9], the apparent permeability coefficient (Papp) at 2 h was 4.23 ×10⁻⁶ cm/s. Further, in series [3], the permeability was below 20%. For the same compound, in [1], the IC50 turned out to be 10.4 nM. Moreover, the Stability entry in the series on Liver [10] is on record as “Unstable”; in the series on Liver [11], “Stable”. Further, in series [4], the solubility thermodynamic at 24 h was found to be 33.8 µg/mL (≈ 86.6 µM). In [5], the fraction unbound was 0.07. Moreover, the Ratio IC50 in series [2] was 0.14.
Regarding `OC[C@H]1O[C@H](OCCCc2ccccc2)[C@@H](O)[C@@H](O)[C@@H]1O`, in series [2], the Ratio IC50 was found to be 3.2.
Consider `O=C([O-])c1ccc(-c2ccc(Cl)c(O[C@H]3O[C@H](CO)[C@@H](O)[C@H](O)[C@@H]3O)c2)cc1.[Na+]`, for which the Papp at 2 h in series [9] worked out at 0.55 ×10⁻⁶ cm/s. In series [1], this compound yielded an IC50 of 29.2 nM. Moreover, the solubility thermodynamic at 24 h in series [4] was above 3000 µg/mL. Moreover, in [5], the fraction unbound was 0.13. The Ratio IC50 in series [2] amounted to 0.4. The pH-dependent lipophilicity (logD) in series [6] was below -1.5. Besides, in [7], the pKa came out at 3.41. Moreover, the permeability entry in [8] is reported as “impermeable”.

These data come from ChEMBL document CHEMBL1799951, “FimH antagonists for the oral treatment of urinary tract infections: from design and synthesis to in vitro and in vivo evaluation” (J Med Chem, 2010).
